Assay results: ChEMBL document CHEMBL1926607 (J Med Chem, 2011)
Each block holds one compound with its values, some of them ahead of it. Activity calls are given as the source filed them. The rule behind the calls is not given here.

How the values were obtained:
[1] = target: 5-hydroxytryptamine receptor 2A (Rattus norvegicus, UniProt P14842); experiment: Displacement of [3H]ketanserin from 5HT2A receptor in Sprague-Dawley albinus rat frontal cortex membranes after 15 mins; format: cell membranes, Membrane
Summary of the method: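 Rat frontal cortex membranes (male Sprague–Dawley, 180–200 g). Nonspecific binding was set with 1 μM cinanserin.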

[2] = target: 5-hydroxytryptamine receptor 7 (Rattus norvegicus, UniProt P32305); experiment: Displacement of [3H]-5-CT from 5HT7 receptor in Sprague-Dawley albinus rat hyphalamic membranes after 120 mins; format: cell membranes, Membrane
[3] = target: 5-hydroxytryptamine receptor 4 (Rattus norvegicus, UniProt Q62758); experiment: Displacement of [3H]GR113808 from 5HT4 receptor in Sprague-Dawley albinus rat striatal membranes after 30 mins by scintillation counting; format: cell membranes, Membrane
[4] = target: T1, 5-hydroxytryptamine receptor 3A (Rattus norvegicus, UniProt P35563); experiment: Displacement of [3H]-LY278584 from 5HT3 receptor in Sprague-Dawley albinus rat cerebral cortex membranes after 30 mins; format: cell membranes, Membrane
T1 sequence (P35563 whole entry): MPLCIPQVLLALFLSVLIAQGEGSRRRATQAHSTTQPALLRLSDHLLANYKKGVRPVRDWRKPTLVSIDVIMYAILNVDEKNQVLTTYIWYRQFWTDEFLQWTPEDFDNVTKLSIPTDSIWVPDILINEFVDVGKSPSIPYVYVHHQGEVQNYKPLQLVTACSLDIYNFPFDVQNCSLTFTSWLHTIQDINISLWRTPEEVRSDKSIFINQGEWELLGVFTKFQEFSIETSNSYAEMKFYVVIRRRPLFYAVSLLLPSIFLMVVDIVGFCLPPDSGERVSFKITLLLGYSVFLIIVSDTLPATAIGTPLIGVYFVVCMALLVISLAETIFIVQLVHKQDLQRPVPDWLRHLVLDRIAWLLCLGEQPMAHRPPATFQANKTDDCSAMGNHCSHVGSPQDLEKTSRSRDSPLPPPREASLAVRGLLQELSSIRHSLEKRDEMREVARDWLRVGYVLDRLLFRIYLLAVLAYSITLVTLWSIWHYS

[5] = target: D(2) dopamine receptor (Rattus norvegicus, UniProt P61169); experiment: Displacement of [3H]spiperone from dopamine D2 receptor in Sprague-Dawley albinus rat striatal membranes after 15 mins; format: cell membranes, Membrane
[6] = target: T2, Adrenergic receptor alpha-1 (Rattus norvegicus, UniProt P15823+P23944+P43140); experiment: Displacement of [3H]prazosin from alpha1 adrenoceptor in Sprague-Dawley albinus rat cerebral cortex membranes after 30 mins; format: cell membranes, Membrane
T2 sequence (P15823 whole entry): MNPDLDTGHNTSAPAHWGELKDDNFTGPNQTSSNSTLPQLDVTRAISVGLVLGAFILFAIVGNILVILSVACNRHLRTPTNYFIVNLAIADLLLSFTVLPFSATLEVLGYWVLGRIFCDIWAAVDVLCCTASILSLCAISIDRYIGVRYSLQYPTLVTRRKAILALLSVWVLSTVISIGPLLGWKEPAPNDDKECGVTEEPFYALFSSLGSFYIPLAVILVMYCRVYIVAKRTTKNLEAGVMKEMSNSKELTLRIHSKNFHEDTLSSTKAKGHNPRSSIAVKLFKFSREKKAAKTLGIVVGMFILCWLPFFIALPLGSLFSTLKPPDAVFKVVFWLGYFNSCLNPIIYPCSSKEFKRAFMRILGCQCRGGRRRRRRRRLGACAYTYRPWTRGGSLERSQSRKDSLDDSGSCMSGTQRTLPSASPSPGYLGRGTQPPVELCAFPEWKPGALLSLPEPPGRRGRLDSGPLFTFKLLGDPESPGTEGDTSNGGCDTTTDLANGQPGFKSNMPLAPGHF
T2 sequence (P23944 whole entry): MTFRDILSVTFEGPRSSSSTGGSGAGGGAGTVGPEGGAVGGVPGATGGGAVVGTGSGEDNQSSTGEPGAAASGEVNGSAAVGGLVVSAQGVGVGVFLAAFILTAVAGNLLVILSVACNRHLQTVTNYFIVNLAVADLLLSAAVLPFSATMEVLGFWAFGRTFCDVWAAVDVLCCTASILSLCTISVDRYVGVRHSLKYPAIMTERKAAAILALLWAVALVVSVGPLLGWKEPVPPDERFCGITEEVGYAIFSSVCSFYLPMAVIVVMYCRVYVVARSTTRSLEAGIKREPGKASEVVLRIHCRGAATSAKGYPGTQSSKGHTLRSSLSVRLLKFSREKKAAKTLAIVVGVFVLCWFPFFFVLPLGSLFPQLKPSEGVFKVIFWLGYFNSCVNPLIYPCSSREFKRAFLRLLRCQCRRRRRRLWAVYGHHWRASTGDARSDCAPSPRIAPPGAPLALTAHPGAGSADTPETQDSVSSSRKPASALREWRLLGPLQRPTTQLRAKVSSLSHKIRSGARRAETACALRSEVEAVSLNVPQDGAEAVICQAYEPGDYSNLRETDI
T2 sequence (P43140 whole entry): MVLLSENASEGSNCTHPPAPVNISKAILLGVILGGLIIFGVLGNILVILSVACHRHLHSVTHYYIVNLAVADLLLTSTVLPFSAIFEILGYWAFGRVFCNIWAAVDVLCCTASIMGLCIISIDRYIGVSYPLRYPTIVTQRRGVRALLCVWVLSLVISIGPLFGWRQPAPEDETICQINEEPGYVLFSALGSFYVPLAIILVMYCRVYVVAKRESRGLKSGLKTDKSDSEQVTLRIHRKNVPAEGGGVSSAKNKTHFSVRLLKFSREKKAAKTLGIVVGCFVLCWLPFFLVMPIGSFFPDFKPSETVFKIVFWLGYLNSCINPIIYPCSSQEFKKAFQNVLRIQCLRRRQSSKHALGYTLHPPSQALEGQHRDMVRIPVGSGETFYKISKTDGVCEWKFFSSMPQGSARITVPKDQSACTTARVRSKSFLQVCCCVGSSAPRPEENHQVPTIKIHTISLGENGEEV
Summary of the method: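 Rat cerebral cortex membranes (about 250 μg protein; male Sprague–Dawley, 180–200 g) in 50 mM Tris-HCl with 10 mM MgCl2, pH 7.4. Incubation was 30 min at 25 °C with 0.2 nM [3H]prazosin and six competitor concentrations. Nonspecific binding was set with 10 μM phentolamine.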

[7] = target: T3, 5-hydroxytryptamine receptor 1A (Homo sapiens, UniProt P08908); experiment: Agonist activity at human 5HT1A receptor expressed in human HeLa cells assessed as inhibition of forskolin-stimulated cAMP production […] measured after 2 hrs by RIA; format: functional, cell-based
T3 sequence (P08908 whole entry): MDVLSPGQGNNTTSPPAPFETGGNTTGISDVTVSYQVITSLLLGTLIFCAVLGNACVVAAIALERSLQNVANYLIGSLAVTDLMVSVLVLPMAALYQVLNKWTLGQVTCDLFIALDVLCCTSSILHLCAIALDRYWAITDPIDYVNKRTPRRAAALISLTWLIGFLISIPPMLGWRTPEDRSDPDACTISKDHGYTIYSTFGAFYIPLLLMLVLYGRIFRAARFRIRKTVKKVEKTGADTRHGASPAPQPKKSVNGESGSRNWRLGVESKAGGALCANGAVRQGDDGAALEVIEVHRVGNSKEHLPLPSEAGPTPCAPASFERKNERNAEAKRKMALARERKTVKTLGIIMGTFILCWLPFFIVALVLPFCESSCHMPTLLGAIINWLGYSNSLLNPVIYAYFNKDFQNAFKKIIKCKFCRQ
Summary of the method: (§1)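 HeLa cells stably expressing the h5-HT1AR, grown in DMEM with 2 mM glutamine, 1 mM pyruvate and 10% heat-inactivated FCS, and used after 2–3 days at about 7.5 × 10^4 cells/well. After a PBS wash, cells were incubated 10 min in PBS with 0.5 mM isobutylmethylxanthine and 10 μM forskolin, with or without compound. The reaction was stopped with ice-cold ethanol, extracted 2 h and lyophilized; cAMP was measured by RIA.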

[8] = target: T4, 5-hydroxytryptamine receptor 1A (Homo sapiens) (UniProt P08908); experiment: Agonist activity at human 5HT1A receptor expressed in human HeLa cells assessed as inhibition of forskolin-stimulated cAMP production pretreated 20 mins before forskolin challenge measured after 2 hrs by RIA relative to control; format: functional, cell-based
T4 sequence (whole entry): T3 sequence (P08908 whole entry)

[9] = target: T5, 5-hydroxytryptamine receptor 1A (Rattus norvegicus, UniProt P19327); experiment: Displacement of [3H]-8-OH-DPAT from 5-HT1A receptor in Sprague-Dawley albinus rat cerebral cortex membranes after 15 mins; format: cell membranes, Membrane
T5 sequence (P19327 whole entry): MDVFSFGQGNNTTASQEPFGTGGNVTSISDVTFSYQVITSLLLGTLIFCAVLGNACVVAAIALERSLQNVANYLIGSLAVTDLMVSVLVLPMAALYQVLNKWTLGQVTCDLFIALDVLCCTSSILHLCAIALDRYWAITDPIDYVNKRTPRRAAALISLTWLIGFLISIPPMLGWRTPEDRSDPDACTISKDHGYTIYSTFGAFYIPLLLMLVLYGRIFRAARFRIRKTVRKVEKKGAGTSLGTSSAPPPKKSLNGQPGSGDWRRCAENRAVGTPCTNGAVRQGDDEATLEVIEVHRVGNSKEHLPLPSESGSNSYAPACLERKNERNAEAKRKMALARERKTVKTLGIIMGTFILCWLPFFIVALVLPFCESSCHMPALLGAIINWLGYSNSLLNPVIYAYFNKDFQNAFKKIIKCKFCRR

[10] = target: T4, 5-hydroxytryptamine receptor 1A (Homo sapiens); experiment: Partial agonist activity at human 5HT1A receptor expressed in human HeLa cells assessed as inhibition of forskolin-stimulated cAMP production pretreated 20 mins before forskolin challenge measured after 2 hrs by RIA; format: functional, cell-based; summary of the method: as §1

Sequence of D(2) dopamine receptor (P61169 whole entry): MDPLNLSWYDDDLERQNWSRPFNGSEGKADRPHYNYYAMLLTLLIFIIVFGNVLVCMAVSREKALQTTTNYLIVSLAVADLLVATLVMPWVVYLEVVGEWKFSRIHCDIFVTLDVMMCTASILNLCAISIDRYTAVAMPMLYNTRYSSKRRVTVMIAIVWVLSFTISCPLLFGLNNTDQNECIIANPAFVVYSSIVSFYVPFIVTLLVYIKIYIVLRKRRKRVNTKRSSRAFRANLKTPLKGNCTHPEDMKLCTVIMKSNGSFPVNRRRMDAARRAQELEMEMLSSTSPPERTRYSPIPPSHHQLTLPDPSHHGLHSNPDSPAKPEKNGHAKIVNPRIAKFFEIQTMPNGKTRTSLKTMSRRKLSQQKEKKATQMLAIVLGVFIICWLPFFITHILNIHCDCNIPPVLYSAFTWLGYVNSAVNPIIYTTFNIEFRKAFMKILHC
Sequence of 5-hydroxytryptamine receptor 2A (P14842 whole entry): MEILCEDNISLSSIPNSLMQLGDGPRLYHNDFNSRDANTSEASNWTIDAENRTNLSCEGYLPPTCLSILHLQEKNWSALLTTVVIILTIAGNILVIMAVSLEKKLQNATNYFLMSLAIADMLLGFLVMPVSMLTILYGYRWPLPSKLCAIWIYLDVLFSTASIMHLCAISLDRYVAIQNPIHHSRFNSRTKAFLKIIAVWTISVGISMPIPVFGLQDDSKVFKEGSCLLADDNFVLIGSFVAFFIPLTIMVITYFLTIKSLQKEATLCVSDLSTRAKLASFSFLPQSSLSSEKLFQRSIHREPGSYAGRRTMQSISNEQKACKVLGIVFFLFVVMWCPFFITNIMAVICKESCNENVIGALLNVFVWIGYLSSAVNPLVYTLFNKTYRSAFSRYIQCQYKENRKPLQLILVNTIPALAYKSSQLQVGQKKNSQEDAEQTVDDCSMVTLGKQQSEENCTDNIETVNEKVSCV
Sequence of 5-hydroxytryptamine receptor 7 (P32305 whole entry): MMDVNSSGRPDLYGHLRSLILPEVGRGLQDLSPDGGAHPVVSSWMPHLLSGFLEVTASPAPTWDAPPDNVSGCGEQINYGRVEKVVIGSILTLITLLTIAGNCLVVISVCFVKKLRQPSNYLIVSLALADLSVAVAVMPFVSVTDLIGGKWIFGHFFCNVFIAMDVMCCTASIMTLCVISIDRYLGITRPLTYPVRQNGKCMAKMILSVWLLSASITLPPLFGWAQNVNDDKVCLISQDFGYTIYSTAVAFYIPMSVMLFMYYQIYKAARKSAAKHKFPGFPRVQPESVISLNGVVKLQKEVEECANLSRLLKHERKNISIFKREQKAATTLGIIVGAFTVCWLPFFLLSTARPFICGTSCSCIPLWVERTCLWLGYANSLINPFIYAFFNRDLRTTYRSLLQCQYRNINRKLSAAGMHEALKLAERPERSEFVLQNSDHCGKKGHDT
Sequence of 5-hydroxytryptamine receptor 4 (Q62758 whole entry): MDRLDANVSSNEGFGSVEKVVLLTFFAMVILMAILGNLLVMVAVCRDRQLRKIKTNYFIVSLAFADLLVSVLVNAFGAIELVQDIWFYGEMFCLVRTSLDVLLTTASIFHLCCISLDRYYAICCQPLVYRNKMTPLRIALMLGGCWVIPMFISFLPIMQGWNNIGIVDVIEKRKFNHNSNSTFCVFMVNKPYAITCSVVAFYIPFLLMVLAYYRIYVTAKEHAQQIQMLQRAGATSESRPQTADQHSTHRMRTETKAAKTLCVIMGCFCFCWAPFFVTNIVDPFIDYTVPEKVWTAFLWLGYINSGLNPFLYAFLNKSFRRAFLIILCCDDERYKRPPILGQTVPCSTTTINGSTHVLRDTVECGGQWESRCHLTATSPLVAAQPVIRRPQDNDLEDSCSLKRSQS

Ki [1]: > 1000 nM | Ki [2]: > 1000 nM | Ki [3]: > 1000 nM | Ki [4]: > 1000 nM | Ki [5]: > 1000 nM | Ki [6]: > 1000 nM
SMILES: Cl.O=C1C2CCCN2C(=O)N1CCCCNCCc1cccc2ccccc12 (stereo unspecified)

Ki [1]: > 1000 nM | EC50 [7]: 25.9 nM | Emax [8]: 88.6%
SMILES: O=C1CSC(=O)N1CCCCCCCCNCC1CCc2ccccc2O1 (stereo unspecified)

Ki [9]: 15.1 nM | Ki [1]: > 1000 nM | Emax [8]: 89.6%
SMILES: O=C1CSC(=O)N1CCCCNCC1CCc2ccccc2O1 (stereo unspecified)

Activity [10]: Active | Ki [9]: 8.3 nM | Ki [1]: > 1000 nM | Emax [8]: 75.8%
SMILES: O=C1C2CCCN2C(=O)N1CCCCNCc1ccc2ccccc2n1 (stereo unspecified)

Ki [1]: > 1000 nM | EC50 [7]: 34.2 nM | Emax [8]: 94.8%
SMILES: O=C1CSC(=O)N1CCCCCNCC1CCc2ccccc2O1 (stereo unspecified)

Ki [4]: > 1000 nM | Ki [5]: > 1000 nM | Ki [6]: 99 nM
SMILES: Cl.O=C1C2CCCN2C(=O)N1CCCCNCCc1ccc2ccccc2c1 (stereo unspecified)

Ki [9]: 114 nM
SMILES: O=C1C2CCCN2C(=O)N1C/C=C\CNCC1CCc2ccccc2O1 (stereo unspecified)

Ki [9]: 13 nM | Ki [1]: > 1000 nM | Emax [8]: 89.3%
SMILES: O=C1C2CSCN2C(=O)N1CCCCNCC1CCc2ccccc2O1 (stereo unspecified)

Ki [9]: 34 nM | Ki [1]: > 1000 nM | Ki [2]: > 1000 nM | Ki [3]: > 1000 nM | Ki [4]: > 1000 nM | Ki [5]: > 1000 nM | Ki [6]: 67 nM
SMILES: Cl.O=C1C2CCCCN2C(=O)CN1CCCCNCC1CCc2ccccc2O1 (stereo unspecified)

Ki [9]: 8.2 nM | Ki [1]: > 1000 nM | EC50 [7]: 23.3 nM | Emax [8]: 94.3%
SMILES: O=C1C2CCCN2C(=O)N1CCCNCC1CCc2ccccc2O1 (stereo unspecified)

Ki [1]: > 1000 nM | EC50 [7]: 19.9 nM | Emax [8]: 87%
SMILES: O=C1CSC(=O)N1CCCCCCNCC1CCc2ccccc2O1 (stereo unspecified)

Ki [9]: 27 nM | Ki [1]: > 1000 nM
SMILES: O=C1C2CCCN2C(=O)N1C/C=C/CNCC1CCc2ccccc2O1 (stereo unspecified)

Ki [9]: 28 nM | Ki [1]: > 1000 nM
SMILES: O=C1C2CCCN2C(=O)N1Cc1ccc(CNCC2CCc3ccccc3O2)cc1 (stereo unspecified)

Ki [9]: 49 nM | Ki [1]: > 1000 nM
SMILES: O=C1C2CCCN2C(=O)N1CCCCNCc1ccc2ccccc2c1 (stereo unspecified)

Ki [9]: 87.6 nM
SMILES: O=C1C2CCCN2C(=O)N1CCCCCCCCNCC1CCc2ccccc2O1 (stereo unspecified)

Further lines, the compound ahead of its results:

SMILES: O=C1C2CCCN2C(=O)N1CCCCNCc1cccc2ccccc12 (stereo unspecified)
Ki [9]: > 1000 nM

SMILES: O=C1C2CCCN2C(=O)N1CCCCCCNCC1CCc2ccccc2O1 (stereo unspecified)
Ki [9]: 5.9 nM | Ki [1]: > 1000 nM | EC50 [7]: 21.8 nM | Emax [8]: 91.2%

SMILES: O=C1C2CCCN2C(=O)N1CCCCNCc1ccccn1 (stereo unspecified)
Ki [9]: > 1000 nM

SMILES: O=C1C2CCCN2C(=O)N1CCCCNCc1ccccc1 (stereo unspecified)
Ki [9]: > 1000 nM

SMILES: O=C1C2CCCN2C(=O)N1CCCCNCCc1ccccc1 (stereo unspecified)
Ki [9]: > 1000 nM

SMILES: O=C1C2CCCN2C(=O)N1CCCCNCc1cccs1 (stereo unspecified)
Ki [9]: > 1000 nM

SMILES: O=C1C2CCCN2C(=O)N1CCCCCNCC1CCc2ccccc2O1 (stereo unspecified)
Ki [9]: 12.9 nM | Ki [1]: > 1000 nM | EC50 [7]: 157 nM | Emax [8]: 92.5%

SMILES: O=C1C2CCCN2C(=O)N1CCCCNCCc1ccco1 (stereo unspecified)
Ki [9]: > 1000 nM

SMILES: O=C1C2CCCN2C(=O)N1CC#CCNCC1CCc2ccccc2O1 (stereo unspecified)
Ki [9]: > 1000 nM

SMILES: O=C1C2CCCN2C(=O)N1CCCCNCc1ccco1 (stereo unspecified)
Ki [9]: > 1000 nM

SMILES: O=C1C2CCCN2C(=O)N1Cc1cccc(CNCC2CCc3ccccc3O2)c1 (stereo unspecified)
Ki [1]: > 1000 nM

SMILES: O=C1C2CCCN2C(=O)N1CCCCNCCc1ccccn1 (stereo unspecified)
Ki [9]: > 1000 nM

SMILES: O=C1C2CCCN2C(=O)N1CCCCNCCc1cccs1 (stereo unspecified)
Ki [9]: > 1000 nM
